Measurements collected from several papers.
Compare with care: the assays were run in different laboratories.
SULT2A1: Sulfotransferase 2A1 (SULT2A1, Homo sapiens, UniProt Q06520)
VHL: von Hippel-Lindau disease tumor suppressor (VHL, Homo sapiens, UniProt P40337)
Pah: Phenylalanine-4-hydroxylase (Pah, Rattus norvegicus, UniProt P04176)

C=C(C)[C@@H]1CC[C@]2(C)CC[C@]3(C)[C@H](CC[C@@H]4[C@@]5(C)CC[C@H](O)C(C)(C)[C@@H]5CC[C@]43C)[C@@H]12 — Kd (GTPase KRas (KRAS, Homo sapiens, UniProt P01116); binding, ITC): 0.33 µM
C[C@]12CC[C@H](O)CC1=CC[C@@H]1[C@@H]2CC[C@]2(C)C(=O)CC[C@@H]12 — Kd (SULT2A1; binding, fluorescence): 0.29 µM
c1cncc(-c2cccc(Nc3nccc(NC4CCCCC4)n3)c2)c1 — Kd (Ribosomal protein S6 kinase alpha-1, N-terminal kinase domain (RPS6KA1, Homo sapiens, UniProt Q15418); binding, competition with immobilised ligand): 4.4 µM
CCCN1CCN(c2ccc(-c3cncc(Cl)c3N3CCC4(CCNC4=O)CC3)cc2)CC1 — Kd (Serine/threonine-protein kinase MRCK beta (CDC42BPB, Homo sapiens, UniProt Q9Y5S2); cell-free assay; lysate): 4.03 µM
Nc1ncnc2c1ncn2[C@@H]1O[C@H](COP(=O)(O)O)[C@@H](OP(=O)(O)O)[C@H]1O — Kd (SULT2A1; binding, fluorescence): 0.55 µM
Cc1ncsc1-c1ccc(CNC(=O)[C@@H]2C[C@H](O)CN2C(=O)[C@@H](NC(=O)C2(F)CC2)C(C)(C)C)c(OCCOc2ccc(CN3CCN(c4cc(-c5ccccc5O)nnc4N)CC3)cc2)c1 — Kd (VHL; binding, SPR): > 10 µM
CCCC[C@H](N)C(=O)O — Kd (Pah; binding, fluorescence; pH 7.5): 17000 µM
Cc1cnc(-c2ccc(-c3ccc(NC(=O)Nc4c(F)cc(F)cc4F)cc3F)c3c2C(=O)NC3)[nH]1 — Kd (Serine/threonine-protein kinase 24 (STK24, Homo sapiens, UniProt Q9Y6E0); binding, competition with immobilised ligand): 0.024 µM
CC(=O)N[C@H]1[C@H]([C@H](O)[C@H](O)CO)O[C@@](O[C@H]2[C@@H](O)[C@@H](CO)O[C@@H](O[C@H]3[C@H](O)[C@@H](NC(C)=O)C(O)O[C@@H]3CO)[C@@H]2O)(C(=O)O)C[C@@H]1O (some centres unmarked) — Kd (SIGLEC5 (Homo sapiens, UniProt O15389, C36A); binding, NMR): 7000 µM
Cc1cc(Nc2cc3ncccc3c(N[C@@H]3C[C@H]4CC[C@@H](C3)N4CCC#N)n2)n[nH]1 — Kd (Cyclin-dependent kinase 4, with cyclin D3 (CDK4, Homo sapiens, UniProt P11802); binding, competition with immobilised ligand): 0.028 µM
Cc1ncsc1-c1ccc(CNC(=O)[C@@H]2C[C@@H](O)CN2C(=O)[C@@H](NC(=O)C2(F)CC2)C(C)(C)C)c(OCCOCCOCCN2CCN(c3cc(-c4ccccc4O)nnc3N)CC2)c1 — Kd (VHL; binding, SPR): 0.098 µM
Cc1cc2nc3c(=O)[nH]c(=O)nc-3n(C[C@H](O)[C@H](O)[C@H](O)COP(=O)(O)OP(=O)(O)OC[C@H]3O[C@@H](n4cnc5c(N)ncnc54)[C@H](O)[C@@H]3O)c2cc1C — Kd (Annexin A11 (Homo sapiens, UniProt P50995); binding; lysate): 0.055 µM
N[C@H](Cc1ccccc1)C(=O)O — Kd (Pah; binding, fluorescence; pH 7.5): 8400 µM
Nc1ncnc2c1ncn2[C@@H]1O[C@H](CSCC[C@H](N)C(=O)O)[C@@H](O)[C@H]1O — Kd (mdh (Escherichia coli, UniProt P61889, del14-14/del9-10/V5N); binding, ITC): 13.3 µM
